Experimental findings from ChEMBL document CHEMBL2417469, “Synthesis of novel analogs of 2-pyrazoline obtained from [(7-chloroquinolin-4-yl)amino]chalcones and hydrazine as potential antitumor and antimalarial agents” (Eur J Med Chem, 2013) are described below.

For series [1], the system named is Plasmodium falciparum. The experiment in a line: Antimalarial activity against Plasmodium falciparum NF54 infected in human serum at 20 ug/ml after 48 hrs by fluorometric method. In kind it is functional. Summed up:
(§1)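 Asynchronous P. falciparum NF54 at 1.5–2% parasitemia, 5% hematocrit in RPMI with 10% human serum, exposed 48 h at 37 °C under 90% N2/5% CO2/5% O2 at the stated concentration; parasite DNA stained with ethidium bromide after proteinase K lysis; viability % = (Flu treated − medium)/(Flu untreated − medium) ×100; triplicate.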

Series [2] in a line: Toxicity in RBC (unknown origin) assessed as hemolysis after 48 hrs at 20 to 80 ug/ml by spectrophotometry. In kind it is cell-based, Erythrocyte. The note with it: red blood cells (RBC); read-out: Activity. The gist of the method: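 Red blood cells at 5% hematocrit in RPMI 1640 exposed to 20, 40 and 80 µg/mL for 48 h at 37 °C; free hemoglobin read spectrophotometrically at 542 nm.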

In series [3] the test system is Plasmodium falciparum. Put plainly: Antimalarial activity against Plasmodium falciparum NF54 infected in human serum after 48 hrs by fluorometric method. In kind it is functional, organism-based. Summed up:
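Asynchronous P. falciparum NF54 cultures at 1.5–2% parasitemia, 5% hematocrit in RPMI with 10% human serum; equal volumes of parasite suspension and compound dilutions (from 100 µg/mL stock) incubated 48 h, 37 °C, 90% N2/5% CO2/5% O2. DNA extracted with proteinase K lysis, stained with ethidium bromide; fluorescence-based viability vs compound-free control. IC50 by Probit; triplicate.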

The test system of series [4] is Plasmodium falciparum. Put plainly: Antimalarial activity against Plasmodium falciparum NF54 infected in human serum at 22.2 ug/ml after 48 hrs by fluorometric method. The format is functional. The gist of the method:
as §1

In brackets after ≈: the same amount, converted by molar mass.

`Cc1ccc(C2CC(c3cccc(Nc4ccnc5cc(Cl)ccc45)c3)=NN2C=O)cc1` (stereo unspecified): at 20 µg/mL the inhibition with Plasmodium falciparum [1] was 0%.

Take `CC(=O)N1N=C(c2ccc(Nc3ccnc4cc(Cl)ccc34)cc2)CC1c1ccccc1` (stereo unspecified): the hemolysis at 48 h in series [2] came to 2.8%. In the series with Plasmodium falciparum [3], this compound registered a concentration for half-maximal inhibition (IC50) of 38 µg/mL (≈ 86.2 µM). In the series on Plasmodium falciparum [1], this compound came in with an inhibition at 20 µg/mL of 33%. For `COc1ccc(C2CC(c3ccc(Nc4ccnc5cc(Cl)ccc45)cc3)=NN2C(C)=O)cc1` (stereo unspecified) the same measures were 3.1%, more than 100 µg/mL and 38.3%. `COc1cc(C2CC(c3ccc(Nc4ccnc5cc(Cl)ccc45)cc3)=NN2C(C)=O)cc(OC)c1OC` (stereo unspecified) came in with an inhibition at 20 µg/mL in the series with Plasmodium falciparum [1] of 0%. The same measure, in the same setting: the value for `CC(=O)N1N=C(c2ccc(Nc3ccnc4cc(Cl)ccc34)cc2)CC1c1ccc(C)cc1` (stereo unspecified) was 10.6%. As to `O=CN1N=C(c2ccc(Nc3ccnc4cc(Cl)ccc34)cc2)CC1c1ccc(Br)cc1` (stereo unspecified), the hemolysis at 48 h in series [2] was 3.2%. Further, the concentration for half-maximal inhibition (IC50) with Plasmodium falciparum [3] amounted to 14.1 µg/mL (≈ 27.9 µM). In the series with Plasmodium falciparum [1], this compound yielded an inhibition at 20 µg/mL of 50.8%.

As to `O=CN1N=C(c2cccc(Nc3ccnc4cc(Cl)ccc34)c2)CC1c1ccc(Br)cc1` (stereo unspecified), the inhibition at 20 µg/mL with Plasmodium falciparum [1] was determined as 12.5%. `CC(=O)N1N=C(c2ccc(Nc3ccnc4cc(Cl)ccc34)cc2)CC1c1ccc(Br)cc1` (stereo unspecified) registered an inhibition at 20 µg/mL in the series with Plasmodium falciparum [1] of 6.8%. For the compound `CCN(CC)CCCC(C)Nc1ccnc2cc(Cl)ccc12` (stereo unspecified) [CHLOROQUINE PHOSPHATE], the hemolysis at 48 h in series [2] came out at 17.2%. Testing at 22.2 µg/mL in the series with Plasmodium falciparum [4] gave an inhibition of 68.4%.
